CHRM1 PAM: positive allosteric modulators of human M1 muscarinic receptor; AID 588819; activation, % at 3 µM; actives 0.088% (n = 360,000); CHO-K1 hM1, Fluo-8 calcium fluorescence, ACh EC20; 0% = ACh EC20, 100% = maximal ACh; P11229; in the data active means activation above about 19%, passing the limit was not always enough
TAAR1 agonist: agonists of human TAAR1; Q96RJ0; CHO RD-HGA16 TAAR1, Fluo-8 calcium fluorescence; vehicle wells 0%, saturating PEA agonist 100%; activation, % at 3 µM; actives 0.99% (n = 360,000);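 active means activation above the mean activation of all test compounds in the run plus 3 SD, cut at about 38% in these data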
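Signal – calcium-sensitive Fluo-8 signal, excitation 470-495, emission 515-575 nm · System – RD-HGA16 (CHO) cells co-expressing Gα16 and hTAAR1 · Incubation – 17-24 h seeding, 75 min 37 °C dye, 30 min RT · Compound dosing – 3 µM single concentration · Repeats – no replicates (n 1)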
TAAR1 antag: human TAAR1 antagonism; actives 1.5% (n = 360,000); AID 624466; Q96RJ0; CHO RD-HGA16 TAAR1, Fluo-8 calcium fluorescence, antagonist; inhibition, % at 3 µM;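 active means inhibition above a per-plate cutoff, the mean inhibition of test compounds on that plate plus 3 SD, cut at about 49% in these data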;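 further: 0% = DMSO plus EC80 beta-PEA response and 100% = DMSO alone without agonist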
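System: CHO RD-HGA16 cells bearing hTAAR1. Reagent: EC80 β-phenethylamine stimulus. Schedule: seeding 17-24 h prior, 75-min 37 °C, 30-min RT dye loading. Signal: Fluo-8 intracellular calcium dye fluorescence, real-time kinetic reads. Read-out: % inhibition from peak post-agonist over basal fluorescence ratio. Benchmarks: vehicle wells and EC80 agonist wells. Replicates: n of 1.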
CHRM1 agonist: human M1 muscarinic receptor agonism | actives 0.33% (n = 360,000) | P11229 | activation, % at 3 µM | CHO-K1 hM1, Fluo-8 calcium fluorescence, agonist mode; 0% DMSO, 100% acetylcholine EC100;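 active means activation above the run's mean compound activation plus 3 SD, cut at about 16% in these data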;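 further: peak over basal fluorescence ratio within a 140 s kinetic read after compound addition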
CHRM1 antagonist: antagonists of human M1 muscarinic receptor; inhibition, % at 3 µM; actives 1.3% (n = 360,000); CHO-K1 hM1, Fluo-8 calcium fluorescence, ACh EC80 antagonist; P11229;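 active means percent inhibition above its own plate's cutoff, namely the mean of that plate's compound wells plus 3 SD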;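 further: peak over basal fluorescence ratio during 140 s after agonist addition; 0% = ACh EC80 plus DMSO and 100% = DMSO alone without agonist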
m5-HT2A agonist: mouse HTR2A agonism via beta-arrestin recruitment; actives 0.66% (n = 360,000); activation, % at 7.6 µM; CHO-K1 mHTR2A beta-arrestin complementation, luminescence; percent of 30 µM serotonin response;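 active means activation above a run cutoff, the mean activation of all tested compounds plus 3 SD, cut at about 14% in these data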;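 further: 0% = plate median of compound wells and 100% = 30 µM serotonin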
Target sequence (P35363 whole entry, looked up): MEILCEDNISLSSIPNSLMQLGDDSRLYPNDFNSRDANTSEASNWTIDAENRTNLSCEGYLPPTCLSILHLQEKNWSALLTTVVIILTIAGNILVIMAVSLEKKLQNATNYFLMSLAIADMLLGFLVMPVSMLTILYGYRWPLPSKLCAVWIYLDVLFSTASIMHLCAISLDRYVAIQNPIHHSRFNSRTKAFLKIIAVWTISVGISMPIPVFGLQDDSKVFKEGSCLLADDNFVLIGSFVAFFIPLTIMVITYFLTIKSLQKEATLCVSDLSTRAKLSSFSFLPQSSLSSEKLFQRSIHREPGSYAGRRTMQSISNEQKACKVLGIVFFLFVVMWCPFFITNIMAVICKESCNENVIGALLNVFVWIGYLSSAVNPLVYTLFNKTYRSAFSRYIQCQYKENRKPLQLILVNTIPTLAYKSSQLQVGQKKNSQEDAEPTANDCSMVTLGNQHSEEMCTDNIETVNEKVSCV
The depositor's hits bear a star; · = not tested or not shown. Only some compounds are listed: those with a hit (about 3.9% of all), similar ones and a draw of the others.

SMILES	CHRM1 PAM	TAAR1 agonist	TAAR1 antag	CHRM1 agonist	CHRM1 antagonist	m5-HT2A agonist
CC(=O)c1cccc(CN2CCC(C(=O)Nc3ccc(Oc4cccnc4)cc3)CC2)c1	-12	5	-7	-6	30*	-4
CCN(Cc1ccccc1)C(=O)c1cc(-c2ccc(OC)c(OC)c2)nc2ccccc12	-12	3	67*	-4	35*	1
C=CCn1ccc(=O)nc1SC	6	2	11	0	-3	4
O=C(NCc1csc2ccccc12)Nc1cc(Cl)cc(Cl)c1	-21	21	-6	0	33*	-4
CCOC(=O)C1(CCCc2ccccc2)CCN(CC(O)CO)CC1 (stereo unspecified)	15	7	4	-10	-16	-3
COc1ccc(N2CCN(CC(O)COC(c3ccc(F)cc3)c3ccc(F)cc3)CC2)cc1 (stereo unspecified)	-14	0	-8	-11	39*	-8
CSc1ccc(Cl)c(C(=O)NCCOc2cc(C(C)C)ccc2C)c1	-7	5	49*	-12	10	-6
CC1CCN(S(=O)(=O)c2ccc(C(=O)NCc3ccc4c(c3)OCO4)cc2)CC1	-12	17	58*	-1	16	-5
CCCCCCCC(=O)OCC(O)CO (stereo unspecified)	5	2	6	-2	-27	2
CS(=O)(=O)N1CCN(c2ccccc2NC(=S)NC(=O)c2ccccc2[N+](=O)[O-])CC1	-25	31	54*	-1	29*	-3
CC1=C(C(=O)N2CCOCC2)CC(CC(=O)NCCc2ccccn2)C(=O)N1Cc1ccc(C(C)(C)C)cc1 (stereo unspecified)	0	1	3	-6	1	6
Cc1ccc(C)c(N2CCN(C(=O)c3nn(C)c4c3CS(=O)(=O)c3ccccc3-4)CC2)c1	-4	7	43	0	6	2
CC(=O)N(Cc1c(C)nn(-c2ccccc2)c1Cl)c1ccc(Cl)cc1	3	-3	6	-4	-13	-2
CC1CCCN(CCCNC(=O)c2ccc3c(c2)N(Cc2ccc(F)cc2)C(=O)c2ccccc2S3=O)C1 (stereo unspecified)	-23	3	10	-6	42*	-7
CC[N+](C)(CC)CCC(c1ccccc1)C1CCCCC1 (stereo unspecified)	-29	5	-17	-9	100*	0
O=C(NCc1cccc(C(F)(F)F)c1)N1CCN(C(=O)c2ccccc2)CC1	13	0	-12	-4	-13	-1
COc1cc(C(=S)N2CCOCC2)ccc1OC(=O)c1ccc(Br)cc1	-18	12	75*	1	47*	-2
COc1ccc(C(=O)C2CCCN(Cc3ccc(C#CCCO)cc3)C2)cc1F (stereo unspecified)	-33	2	5	-13	58*	-1
CCOc1ccc(NC(=O)C2CC(=O)N(CC)C(=Nc3ccc4c(c3)OCO4)S2)cc1 (stereo unspecified)	-7	12	48	-3	11	1
COC(=O)N1Cc2ccnnc2CC1c1ccccc1-c1ccc(OC)cc1 (stereo unspecified)	·	3	-1	·	·	·
COc1ccc(C(=O)NCC(=O)N2CCN(c3ccccc3)CC2)cc1	12	-2	-8	0	-15	1
COc1ccc(C(=O)OCC(=O)Nc2sccc2C(N)=O)cc1[N+](=O)[O-]	-16	29	55*	-2	26	2
CN(C)CCOC(=O)C1(c2ccccc2)CCCC1	-23	14	-1	-5	100*	-11
OC(CCN1CC2CCC(CC2)C1)(Cc1ccccc1)c1ccco1 (stereo unspecified)	-28	2	-14	-6	86*	-3
COc1cccc(O)c1CN1CCCC(C(=O)c2cccc(C(F)(F)F)c2)C1 (stereo unspecified)	-21	18	-17	-5	27	-5
Cc1ccc(NC(=O)CCNC(=O)c2ccc(Cl)cc2)nc1	13	2	-18	-1	-12	6
CC1CCC(NC(=O)c2cccc(S(=O)(=O)N3CCN(c4ccccc4)CC3)c2)CC1 (stereo unspecified)	-2	0	-9	0	1	0
CCOC(=O)C1CCN(Cc2ccc(OCc3ccccc3)cc2)CC1	-29	6	-7	-8	49*	8

From PubChem
